{"source": "paper PMC6936558", "about": "(Proceedings of the National Academy of Sciences of the …, 2019)", "key": {"[1]": {"target": "SpyCatcher003-sfGFP", "assay": "covalent reaction"}, "[2]": {"target": "SpyCatcher003", "assay": "covalent reaction followed by SDS/PAGE with Coomassie staining"}, "[3]": {"tested_on": "SpyCatcher003", "assay": "Isothermal titration calorimetry", "type": "binding, Streptococcus pyogenes", "settings": "PBS pH 7.4, 25 °C"}, "[4]": {"target": "SpyCatcher003", "assay": "SPR"}, "[5]": {"tested_on": "SpyCatcher003-sfGFP", "assay": "Comparison of stages of SpyTag development", "type": "biochemical", "settings": "10 nM each, 10 min, SPG buffer pH 7.0 + 0.2% BSA, 25 °C; n = 3"}, "[6]": {"target": "SpyCatcher003-555", "assay": "FRET or BRET"}, "[7]": {"tested_on": "SpyCatcher002-sfGFP", "settings": "cited from earlier work"}, "[8]": {"tested_on": "SpyCatcher002-555", "assay": "Stopped-flow FRET kinetics", "type": "binding, Streptococcus pyogenes", "settings": "PBS pH 7.4, 25 °C; mean ± 1 SD, n = 4", "outline": "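Stopped-flow fluorescence with 1:1 mixing at 25 °C in PBS pH 7.4, excitation 480 nm, emission through a 515-nm long-pass filter. The SpyTag variant-mClover3 was at 100 nM final against pseudo-first-order SpyCatcher variant-555 at 400 to 1,000 nM. kon came from a linear fit of the first-phase kobs against SpyCatcher variant concentration.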"}, "[9]": {"target": "SpyCatcher002-555", "assay": "FRET or BRET"}}, "note": "Values joined by “and” are separate entries in the source; they are usually repeats but may differ in a detail not shown here. Equal entries are not always repeated.", "data": [{"substance": "SpyTag003-maltose binding protein (MBP) (peptide)", "values": [{"measurement": "percent completion of the covalent reaction (10 nM each, 15 min)", "setting": "[1]", "value": "> 90", "unit": "%"}, {"measurement": "percent completion of the covalent reaction (SpyCatcher003 in excess)", "setting": "[2]", "value": "> 99", "unit": "%"}, {"measurement": "percent completion of the covalent reaction (SpyTag003 in excess)", "setting": "[2]", "value": "> 99", "unit": "%"}]}, {"substance": "RGVPHIVMVAAYKRYK [SpyTag003 DA-MBP]", "values": [{"measurement": "affinity by ITC", "setting": "[3]", "value": "too tight to measure by ITC"}]}, {"substance": "SpyTag003 DA-MBP (peptide)", "values": [{"measurement": "Kd", "setting": "[4]", "value": 21, "unit": "nM"}]}, {"substance": "VPHIVMVDAYKRYK [SpyTag002 T112H]", "values": [{"measurement": "effect of Tag mutation on reaction rate", "setting": "[5]", "value": "enhanced reaction rate"}]}, {"substance": "SpyTag003-mClover3 (peptide)", "values": [{"measurement": "decrease in donor (mClover3) peak fluorescence intensity", "setting": "[6]", "value": 35, "unit": "%"}, {"measurement": "kobs1 (first phase, 500 nM SpyCatcher003-555)", "setting": "[6]", "value": 0.54, "unit": "s⁻¹"}, {"measurement": "kobs2 (second phase, 500 nM SpyCatcher003-555)", "setting": "[6]", "value": 0.016, "unit": "s⁻¹"}, {"measurement": "kobs3 (third phase, 500 nM SpyCatcher003-555)", "setting": "[6]", "value": 0.004, "unit": "s⁻¹"}, {"measurement": "koff", "setting": "[6]", "value": 0.26, "unit": "s⁻¹"}, {"measurement": "kon", "setting": "[6]", "value": 620000, "unit": "M⁻¹ s⁻¹"}]}, {"substance": "SpyTag003 DA-mClover3 (peptide)", "values": [{"measurement": "dissociation rate constant, first phase of the chase (90% of signal change)", "setting": "[6]", "value": 0.009, "unit": "s⁻¹"}, {"measurement": "dissociation rate constant, second phase of the chase (10% of signal change)", "setting": "[6]", "value": 0.002, "unit": "s⁻¹"}, {"measurement": "estimated Kd of one version of the complex (dissociation rate constant / kon)", "setting": "[6]", "value": "3 nM and 13 nM"}, {"measurement": "kobs2 (second phase)", "setting": "[6]", "value": 0.08, "unit": "s⁻¹"}, {"measurement": "kobs3 (third phase)", "setting": "[6]", "value": 0.004, "unit": "s⁻¹"}, {"measurement": "kon", "setting": "[6]", "value": 680000, "unit": "M⁻¹ s⁻¹"}]}, {"substance": "VPTIVMVDAYKRYK [SpyTag002]", "values": [{"measurement": "improvement of rate of reaction over SpyTag/SpyCatcher", "setting": "[7]; by phage display selection, SpyTag002 and SpyCatcher002", "value": "> 12", "unit": "fold"}, {"measurement": "second-order rate constant, SpyTag002/SpyCatcher002", "setting": "[7]; previously shown", "value": 20000, "unit": "M⁻¹ s⁻¹"}, {"measurement": "association rate constant (kon)", "setting": "[8]", "value": "4.2 ± 0.5 × 10^5 M^−1 s^−1"}]}, {"substance": "SpyTag002-mClover3 (peptide)", "values": [{"measurement": "kon", "setting": "[9]", "value": 420000, "unit": "M⁻¹ s⁻¹"}]}]}
